According to ChEMBL document CHEMBL2176865, “Discovery of diarylhydantoins as new selective androgen receptor modulators” (J Med Chem, 2012):

Legend:
Rattus norvegicus [1] = test: Androgenic activity in ORX rat model assessed as ventral prostate weight at 10 mg/kg, po administered 4 days relative to sham-treated control; type: functional, Prostate gland
Summary of the method: (§1)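 Young (immature) rats castrated, left untreated one week, then dosed daily for four days (test agents orally; testosterone propionate subcutaneously). Untreated ORX and sham-operated rats as controls. Levator ani (anabolic) and ventral prostate (androgenic) weights normalised to body weight; activity % = (W/BW treated − W/BW ORX)/(W/BW sham − W/BW ORX) × 100; A50 = dose giving 50% activity.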

Rattus norvegicus [2] = test: Anabolic activity in ORX rat model assessed as levator ani muscle weight at 10 mg/kg, po administered 4 days relative to sham-treated control; type: functional; summary of the method: as §1
Rattus norvegicus [3] = test: Androgenic activity in ORX rat model assessed as ventral prostate weight at 30 mg/kg, po administered 4 days relative to sham-treated control; type: functional, Prostate gland; summary of the method: as §1
Rattus norvegicus [4] = test: Anabolic activity in ORX rat model assessed as levator ani muscle weight at 30 mg/kg, po administered 4 days relative to sham-treated control; type: functional; summary of the method: as §1
Rattus norvegicus [5] = test: Androgenic activity in ORX rat model assessed as ventral prostate weight at 1 mg/kg, sc administered 4 days relative to sham-treated control; type: functional, Prostate gland; settings: route subcutaneous; summary of the method: as §1
Rattus norvegicus [6] = test: Androgenic activity in sc dosed ORX rat model assessed as dose required to induce 50% effect on ventral prostate weight administered 4 days; type: functional, Prostate gland; summary of the method: as §1
Rattus norvegicus [7] = test: Anabolic activity in sc dosed ORX rat model assessed as maximum effect on levator ani muscle weight administered 4 days relative to sham-treated control; type: functional; summary of the method: as §1
Rattus norvegicus [8] = test: Androgenic activity in sc dosed ORX rat model assessed as maximum effect on ventral prostate weight administered 4 days relative to sham-treated control; type: functional, Prostate gland; summary of the method: as §1
Rattus norvegicus [9] = test: Anabolic activity in ORX rat model assessed as levator ani muscle weight at 1 mg/kg, sc administered 4 days relative to sham-treated control; type: functional; settings: route subcutaneous; summary of the method: as §1
Rattus norvegicus [10] = test: Anabolic activity in sc dosed ORX rat model assessed as dose required to induce 50% effect on levator ani muscle weight administered 4 days; type: functional; summary of the method: as §1

COc1cc(N2C(=O)N(C)[C@](C)(c3ccc(O)cc3)C2=O)ccc1C#N
Activity (Rattus norvegicus [1]): 30%
Activity (Rattus norvegicus [2]): 132%

CN1C(=S)N(c2ccc(C#N)c(C(F)(F)F)c2)C(=O)C1(C)c1ccc(O)cc1 (racemic)
Activity (Rattus norvegicus [3]): 4%
Activity (Rattus norvegicus [4]): 12%

COc1cc(N2C(=O)N(C)C(C)(c3ccc(O)cc3)C2=O)ccc1C#N (racemic)
Activity (Rattus norvegicus [3]): 51%
Activity (Rattus norvegicus [4]): 96%

C#CCN1C(=O)N(c2ccc(C#N)c(C(F)(F)F)c2)C(=O)C1(C)c1ccc(O)cc1 (racemic)
Activity (Rattus norvegicus [3]): 19%
Activity (Rattus norvegicus [4]): 95%

CCC(=O)O[C@H]1CC[C@H]2[C@@H]3CCC4=CC(=O)CC[C@]4(C)[C@H]3CC[C@]12C [TESTOSTERONE PROPIONATE]
Activity (Rattus norvegicus [5]): 73%
Activity (Rattus norvegicus [6]): 0.2 mg/kg
Activity (Rattus norvegicus [7]): 130%
Activity (Rattus norvegicus [8]): 130%
Activity (Rattus norvegicus [9]): 99%
Activity (Rattus norvegicus [10]): 0.3 mg/kg

Cc1c(N2C(=O)N(C)C(C)(c3ccc(O)cc3)C2=O)ccc(C#N)c1Cl (racemic)
Activity (Rattus norvegicus [3]): 12%
Activity (Rattus norvegicus [4]): 82%
